What was measured:
Type in all cases: functional
[1] = system: Mus musculus; assay: Antitumor activity against L1210 leukemia in mice (Percent increase in life span.) at the dose of 240 mg/kg (mice surviving 20 or more days)
Method in brief: (§1)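 Male B6D2F1J mice, groups of 5–9, inoculated ip with 10^5 L1210 cells on day 0. Dosing starts day 1 on a qd×5 or q4d(2,6) schedule. Vehicles are sterile water, pH 7.4 0.05 M potassium phosphate buffer, or 0.4% Tween 80/0.5% CMC/0.9% benzyl alcohol/0.9% saline. %ILS = (T/C − 1)×100 from median survival. Weights taken days 1 and 7.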

[2] = system: Mus musculus; assay: Antitumor activity against L1210 leukemia in mice (Average weight per mouse on day 1.) at the dose of 180 mg/kg
Method in brief: (§2)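 Male B6D2F1J mice (5–9 per group) received 10^5 L1210 cells i.p. on day 0 and drug from day 1, given qd×5 or q4d(2,6). Vehicles were sterile water, 0.05 M potassium phosphate pH 7.4, or 0.4% Tween 80/0.5% CMC/0.9% benzyl alcohol/0.9% saline. Read-out is average body weight per mouse (g) on day 1.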

[3] = system: Mus musculus; assay: Antitumor activity against L1210 leukemia in mice (Average weight per mouse on day 1.) at the dose of 240 mg/kg; method in brief: as §2
[4] = system: Mus musculus; assay: Antitumor activity against L1210 leukemia in mice (Percent increase in life span.) at the dose of 180 mg/kg (mice surviving 20 or more days); method in brief: as §1
[5] = system: Mus musculus; assay: Antitumor activity against L1210 leukemia in mice (Average 7-day weight change (%)) at the dose of 180 mg/kg
Method in brief: (§3)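 Male B6D2F1J mice, groups of five to nine, inoculated ip with 10^5 L1210 cells on day 0. Drug treatment started day 1 on qd×5 or q4d(2,6) schedule. Vehicles: ara-C in sterile water; the n-butyl phosphate ester in 0.05 M pH 7.4 potassium phosphate buffer; others as suspensions in 0.4% Tween 80/0.5% low-density CMC/0.9% benzyl alcohol/0.9% saline. Mice weighed days 1 and 7; 7-day weight change given as g/mouse and %.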

[6] = system: Mus musculus; assay: Antitumor activity against L1210 leukemia in mice (Average 7-day weight change (%)) at the dose of 240 mg/kg; method in brief: as §3
[7] = system: Mus musculus; assay: Antitumor activity against L1210 leukemia in mice (Average 7-day weight change) at the dose of 180 mg/kg; method in brief: as §3
[8] = system: Mus musculus; assay: Antitumor activity against L1210 leukemia in mice (Average 7-day weight change) at the dose of 240 mg/kg; method in brief: as §3
[9] = system: Mus musculus; assay: Antitumor activity against L1210 leukemia in mice (Percent increase in life span.) at the dose of 234 mg/kg (mice surviving 20 or more days); method in brief: as §1
[10] = system: Mus musculus; assay: Antitumor activity against L1210 leukemia in mice (Average weight per mouse on day 1.) at the dose of 234 mg/kg; method in brief: as §2
[11] = system: Mus musculus; assay: Antitumor activity against L1210 leukemia in mice (Average weight per mouse on day 1.) at the dose of 468 mg/kg; method in brief: as §2
[12] = system: Mus musculus; assay: Antitumor activity against L1210/ara-C leukemia in mice (Average weight per mouse on day 1.) at the dose of 117 mg/kg
Method in brief: (§4)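 Male B6D2F1J mice, groups of 5–9, inoculated ip with 10^5 L1210/ara-C cells on day 0. Dosing began day 1 on a qd×5 or q4d(2,6) schedule. Ara-C was given in sterile water, the n-butyl phosphate ester in 0.05 M pH 7.4 potassium phosphate buffer, and others as suspensions in 0.4% Tween 80/0.5% CMC/0.9% benzyl alcohol/0.9% saline. Mice were weighed on days 1 and 7; 7-day change given in g and %.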

[13] = system: Mus musculus; assay: Antitumor activity against L1210/ara-C leukemia in mice (Average weight per mouse on day 1.) at the dose of 234 mg/kg; method in brief: as §4
[14] = system: Mus musculus; assay: Antitumor activity against L1210/ara-C leukemia in mice (Average weight per mouse on day 1.) at the dose of 468 mg/kg; method in brief: as §4
[15] = system: Mus musculus; assay: Antitumor activity against L1210 leukemia in mice (Percent increase in life span.) at the dose of 117 mg/kg; method in brief: as §1
[16] = system: Mus musculus; assay: Antitumor activity against L1210 leukemia in mice (Percent increase in life span.) at the dose of 468 mg/kg (mice surviving 20 or more days); method in brief: as §1
[17] = system: Mus musculus; assay: Antitumor activity against L1210/ara-C leukemia in mice (Percent increase in life span.) at the dose of 117 mg/kg
Method in brief: (§5)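 Same protocol as the L1210 assay, but with 10^5 kinase-deficient L1210/ara-C cells inoculated ip into male B6D2F1J mice (groups of 5–9) on day 0. Treatment begins day 1, qd×5 or q4d(2,6). %ILS = (T/C − 1)×100 using median survival times of treated and control groups. Body weight recorded days 1 and 7.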

[18] = system: Mus musculus; assay: Antitumor activity against L1210 leukemia in mice (Average 7-day weight change (%)) at the dose of 234 mg/kg; method in brief: as §3
[19] = system: Mus musculus; assay: Antitumor activity against L1210 leukemia in mice (Average 7-day weight change (%)) at the dose of 468 mg/kg; method in brief: as §3
[20] = system: Mus musculus; assay: Antitumor activity against L1210/ara-C leukemia in mice (Percent increase in life span.) at the dose of 234 mg/kg; method in brief: as §5
[21] = system: Mus musculus; assay: Antitumor activity against L1210/ara-C leukemia in mice (Percent increase in life span.) at the dose of 468 mg/kg; method in brief: as §5
[22] = system: Mus musculus; assay: Antitumor activity against L1210 leukemia in mice (Average 7-day weight change) at the dose of 234 mg/kg; method in brief: as §3
[23] = system: Mus musculus; assay: Antitumor activity against L1210 leukemia in mice (Average 7-day weight change) at the dose of 117 mg/kg; method in brief: as §3
[24] = system: Mus musculus; assay: Antitumor activity against L1210/ara-C leukemia in mice (Average 7-day weight change) at the dose of 117 mg/kg
Method in brief: (§6)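 Male B6D2F1J mice (5–9 per group) were given 10^5 L1210/ara-C cells i.p. on day 0, with treatment from day 1 on qd×5 or q4d(2,6). Vehicles were sterile water, pH 7.4 0.05 M phosphate buffer, or a Tween 80/CMC/benzyl alcohol saline suspension. Weights were taken on days 1 and 7; change is expressed in g/mouse and as a percentage.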

[25] = system: Mus musculus; assay: Antitumor activity against L1210/ara-C leukemia in mice (Average 7-day weight change) at the dose of 234 mg/kg; method in brief: as §6
[26] = system: Mus musculus; assay: Antitumor activity against L1210/ara-C leukemia in mice (Average 7-day weight change) at the dose of 468 mg/kg; method in brief: as §6
[27] = system: Mus musculus; assay: Antitumor activity against L1210 leukemia in mice (Average 7-day weight change) at the dose of 468 mg/kg; method in brief: as §3
[28] = system: Mus musculus; assay: Antitumor activity against L1210/ara-C leukemia in mice (Average 7-day weight change (%)) at the dose of 117 mg/kg; method in brief: as §6
[29] = system: Mus musculus; assay: Antitumor activity against L1210/ara-C leukemia in mice (Average 7-day weight change (%)) at the dose of 234 mg/kg; method in brief: as §6
[30] = system: Mus musculus; assay: Antitumor activity against L1210/ara-C leukemia in mice (Average 7-day weight change (%)) at the dose of 468 mg/kg; method in brief: as §6
[31] = system: Mus musculus; assay: Antitumor activity against L1210 leukemia in mice (Average 7-day weight change (%)) at the dose of 117 mg/kg; method in brief: as §3
[32] = system: Mus musculus; assay: Antitumor activity against L1210 leukemia in mice (Average weight per mouse on day 1.) at the dose of 117 mg/kg; method in brief: as §2

CCCCCCCCCCCCCC(=O)O[C@H]1[C@@H]2Oc3nc(=N)ccn3[C@@H]2O[C@@H]1COP(=O)(O)OCCCC
ILS at 240 mg/kg [1]: 112%
Average weight [2]: 23.2 g mouse-1
Average weight [3]: 23.4 g mouse-1
ILS at 180 mg/kg [4]: 100%
Weight change [5]: -11%
Weight change [6]: -17%
Weight change [7]: -2.6 g mouse-1
Weight change [8]: -4 g mouse-1

CCCCCCCCCCCCCCCC(=O)O[C@H]1[C@@H]2Oc3nc(=N)ccn3[C@@H]2O[C@@H]1COP(=O)(O)OCC
ILS at 234 mg/kg [9]: 138%
Average weight [10]: 24.2 g mouse-1
Average weight [11]: 23.6 g mouse-1
Average weight [12]: 22.4 g mouse-1
Average weight [13]: 21.4 g mouse-1
Average weight [14]: 22 g mouse-1
ILS at 117 mg/kg [15]: 75%
ILS at 468 mg/kg [16]: 100%
ILS at 117 mg/kg [17]: 0%
Weight change [18]: -11%
Weight change [19]: -16%
ILS at 234 mg/kg [20]: 0%
ILS at 468 mg/kg [21]: -13%
Weight change [22]: -2.6 g mouse-1
Weight change [23]: -1.6 g mouse-1
Weight change [24]: 2 g mouse-1
Weight change [25]: 0.2 g mouse-1
Weight change [26]: -2.4 g mouse-1
Weight change [27]: -3.8 g mouse-1
Weight change [28]: 9%
Weight change [29]: 1%
Weight change [30]: -20%
Weight change [31]: -7%
Average weight [32]: 24.4 g mouse-1

From ChEMBL document CHEMBL1122008, “Lipophilic 5'-(alkyl phosphate) esters of 1-beta-D-arabinofuranosylcytosine and its N4-acyl and 2,2'-anhydro-3'-O-acyl derivatives as potential prodrugs” (1982)
